Tests used:
Format in all cases: functional
CWR22R = experiment: Antiproliferative activity against human 22Rv1 cells assessed as reduction in cell growth incubated for 96 hrs by propidium iodide based 2D monolayer assay; conditions: 22Rv1, 96 h
How it was run: (§1)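 After 24 h recovery, compound in medium or medium alone (control wells) was added at 10 half-log concentrations from 0.0032 to 100 µM, in triplicate, with at most 0.3% DMSO. After 96 h, wells were PBS-washed, stained with 7 µg/ml PI and 0.1% Triton X-100, and fluorescence read at 530/620 nm. IC50 came from a 4-parameter fit, geometric mean.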

LNCaP = experiment: Antiproliferative activity against human LNCAP cells assessed as reduction in cell growth incubated for 96 hrs by propidium iodide based 2D monolayer assay; how it was run: as §1
VCaP = experiment: Antiproliferative activity against human VCaP cells assessed as reduction in cell growth incubated for 96 hrs by propidium iodide based 2D monolayer assay
How it was run: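 VCaP cells in RPMI 1640 with 10% FCS at 37 °C, 5% CO2, seeded 4,000–20,000 cells/well and left 24 h before dosing. Compounds from DMSO stocks were diluted in half-log steps in medium, 10 concentrations 0.0032–100 μM, triplicate wells, max 0.3% DMSO. After 96 h, cells were washed, stained with 7 μg/ml propidium iodide plus 0.1% Triton X-100 for 1–2 h at room temperature, and fluorescence read at ex 530/em 620 nm.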

DU-145 = experiment: Antiproliferative activity against human DU145 cells assessed as reduction in cell growth incubated for 96 hrs by propidium iodide based 2D monolayer assay; conditions: DU-145, 96 h; how it was run: as §1

Compound	IC50 (CWR22R) [µM]	IC50 (LNCaP) [µM]	IC50 (VCaP) [µM]	IC50 (DU-145) [µM]
CC(O)(CS(=O)(=O)c1ccc(F)cc1)C(=O)Nc1cccc(S(F)(F)(F)(F)F)c1 (racemic)	38.9	32.6	37.9	48.8
CC(O)(COc1cccc(C(F)(F)C(F)(F)F)c1)C(=O)Nc1cc(C(F)(F)F)cc(C(F)(F)F)c1 (racemic)	4.1	4.4	9.5	8.5
CC(O)(CS(=O)(=O)c1ccccc1OC(F)(F)F)C(=O)Nc1ccc(S(F)(F)(F)(F)F)cc1 (racemic)	16	12.7	19.9	19.5
CC(O)(COc1cccc(C(F)(F)C(F)(F)F)c1)C(=O)Nc1ccc(C(F)(F)F)cc1 (racemic)	3.6	3.9	8.1	7.6
CC(O)(CS(=O)(=O)c1ccc(OC(F)(F)F)cc1)C(=O)Nc1cccc(S(F)(F)(F)(F)F)c1 (racemic)	31.2	10.7	15.1	35.6
CC(O)(CS(=O)(=O)c1cccc(C(F)(F)F)c1)C(=O)Nc1cccc(S(F)(F)(F)(F)F)c1 (racemic)	24.6	21.8	35.5	37.3
CC(O)(CS(=O)(=O)c1ccc(S(F)(F)(F)(F)F)cc1)C(=O)Nc1cccc(S(F)(F)(F)(F)F)c1 (racemic)	12.3	11.7	17.2	17.4
CC(O)(CS(=O)(=O)c1cc(C(F)(F)F)cc(C(F)(F)F)c1)C(=O)Nc1cccc(S(F)(F)(F)(F)F)c1 (racemic)	9.3	9.7	10.4	13.7
CC(O)(CS(=O)(=O)c1ccccc1C(F)(F)F)C(=O)Nc1cccc(S(F)(F)(F)(F)F)c1 (racemic)	27.7	24.9	40.8	27.3

Reference: ChEMBL document CHEMBL4364301 (Eur J Med Chem, 2019)
